Assay outcomes: PubChem BioAssay, several laboratories
Compounds with a hit are over-represented: about 1.8% of the library has one in this group of screens.
DAGLB inh: blocks human DAGLB lipase activity. inhibition, % at 5.17 µM. 340,000 compounds, 0.059% hits. Q8NCG7. HEK293T DAGLB membrane lysate, EnzChek fluorogenic substrate; in the data active = inhibition above about 34%;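 note: 0% = enzyme with vehicle and 100% = wells lacking enzyme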
Target sequence (Q8NCG7 whole entry, looked up): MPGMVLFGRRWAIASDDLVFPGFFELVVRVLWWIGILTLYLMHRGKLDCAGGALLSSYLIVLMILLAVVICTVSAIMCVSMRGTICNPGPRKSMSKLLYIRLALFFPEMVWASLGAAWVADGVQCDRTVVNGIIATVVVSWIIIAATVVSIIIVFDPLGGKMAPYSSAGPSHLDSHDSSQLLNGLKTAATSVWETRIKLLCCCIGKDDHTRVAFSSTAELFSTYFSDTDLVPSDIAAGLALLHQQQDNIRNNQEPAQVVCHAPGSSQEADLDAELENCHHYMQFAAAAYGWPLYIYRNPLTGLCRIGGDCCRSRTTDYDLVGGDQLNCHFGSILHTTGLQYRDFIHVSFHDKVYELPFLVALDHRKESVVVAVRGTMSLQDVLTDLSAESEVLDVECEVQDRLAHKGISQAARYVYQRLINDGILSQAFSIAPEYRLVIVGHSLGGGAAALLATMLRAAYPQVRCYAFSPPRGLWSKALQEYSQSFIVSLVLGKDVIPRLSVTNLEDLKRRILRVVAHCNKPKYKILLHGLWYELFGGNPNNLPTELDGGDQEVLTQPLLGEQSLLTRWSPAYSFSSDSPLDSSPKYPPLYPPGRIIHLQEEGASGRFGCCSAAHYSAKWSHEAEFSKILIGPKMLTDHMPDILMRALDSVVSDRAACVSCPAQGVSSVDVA
SKN-1 inh: C. elegans SKN-1 inhibition; C. elegans VP596 Pgst-4::GFP/RFP ratio, acrylamide-induced, 24 h; inhibition, % at 21.8 µM; 360,000 compounds, 0.49% hits; AID 624304;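 active = interference check ratio from 0.5 to 1.5 plus GFP to RFP signal ratio inhibition reaching or exceeding a fixed threshold, cut at about 30% in these data, passing the limit was not always enough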
MsrA inh: bovine MsrA inhibition | purified bovine MsrA, absorbance read-out | 360,000 compounds, 0.75% hits | inhibition, % at 15.5 µM;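 note: 0% = vehicle wells with enzyme and 100% = reference inhibitor wells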
bovine MsrA act: activators of bovine methionine sulfoxide reductase A. 360,000 compounds, 0.3% hits. purified bovine MsrA, absorbance read-out. activation, % at 10.6 µM; in the data active = activation above about 7.5%;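 note: 0% = vehicle and 100% = reference activator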
beta cell repl: inducers of beta-cell replication in MIN6 cells. proliferation, % at 10 µM. MIN6 cells proliferation, ATPlite luminescence, 48 h; cells starved in 0.2% serum; 100% = growth in 10% serum. 330,000 compounds, 0.29% hits;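 active = compounds whose signal lies at least 3.5 SD above the mean of all wells on their plate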;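 note: 0% = DMSO-treated cells in low-serum medium and 100% = 10% serum control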
MT1-MMP act inh: inhibitors of human MT1-MMP activation; P50281; HT1080 RFP-PRO-GFP cells, GFP/RFP ratio fluorescence, overnight; percent of plate control window, DMSO zero; GFP/RFP ratio change, % at 20 µM; 360,000 compounds, 0.061% hits; AID 651647;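 active = GFP/RFP ratio change of at least 30% with cell ATP level not reduced by more than half and red fluorescence within 50% of control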
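Assay system: HT1080 cells carrying an RFP-PRO-GFP reporter | Dosing: Single dose of 20 µM compound, 1% DMSO final | Incubation: Cells overnight before dosing, compound overnight, 37 °C, 5% CO2 | Evaluation: GFP/RFP fluorescence ratio | Control set: DMSO and RFP-L50D-GFP cell wells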
MsrA inh confirm: confirmation of bovine MsrA inhibitors; 2,300 compounds, 41% hits; inhibition, % at 15.5 µM; purified bovine MsrA, absorbance read-out; shares compounds with MsrA inh;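 note: coupled to thioredoxin reductase with NADPH and selenocystamine and DMSO as substrate; 0% = vehicle only and 100% = full effect of reference inhibitor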
Starred values were filed as active, the others as inactive; · = no result given. Cut-off read from the data, not from the text of the source, unless noted: active = inhibition above about 4.5%; inactive = the rest.

SMILES | DAGLB inh | SKN-1 inh | MsrA inh | bovine MsrA act | beta cell repl | MT1-MMP act inh | MsrA inh confirm
O=C(N/N=C/C=N/NC(=O)c1ccco1)c1ccco1 | -0.9 | -15.7 | 7.6* | -13.3 | -3.0 | 1.0 | 6.1*
COC(=O)C1=CC(=O)N2CCN=C2S1 | · | · | 1.6 | · | · | · | ·
N#C/C(=C\c1ccco1)C(=O)Nn1cnnc1 | -1.1 | 10.9 | 7.5* | -11.0 | 0.7 | 0.5 | 5.7*
CCOc1cc(C(C(=O)NCC2CCCO2)N(C(=O)Cn2nnc3ccccc32)c2ccc(OC)c(OC)c2)ccc1O (stereo not drawn) | -3.0 | 2.8 | 0.2 | -1.2 | 1.2 | 2.8 | ·
CNC(=S)N/N=C/c1ccc(-c2cccc(C(=O)O)c2)o1 | 1.4 | -6.7 | 4.9* | -8.3 | 0.8 | -1.7 | 6.2*
O=C(c1ccco1)c1cc2c(ccc3ccccc32)oc1=O | 2.2 | 4.5 | 12.8* | -3.8 | 1.6 | 5.2 | 27.8*
O=C(COC(=O)/C=C/c1ccc2ccccc2n1)NNC(=O)c1ccccc1 | 0.9 | -1.8 | 0.6 | 0.1 | · | 1.3 | ·
O=C(COc1ccc2c(-c3ccccc3)cc(=O)oc2c1)NCC1CCC(C(=O)O)CC1 (stereo not drawn) | -1.3 | 12.8 | 5.0* | -2.3 | -0.6 | 3.6 | 3.0
CCOC(=O)c1cnc(/N=C/N(C)C)s1 | 2.5 | 4.9 | 5.0* | -4.9 | 2.6 | -0.2 | 3.6
COC(=O)c1cccc(-n2c(C)cc(O)cc2=O)c1 | · | · | -0.4 | · | · | · | ·
COc1ccc(/C=C(/NC(=O)c2ccccc2)c2nc3ccccc3[nH]2)cc1OC | -0.7 | -13.3 | 6.5* | -6.9 | -1.2 | 0.1 | 3.9
CC(=O)c1ccc(-c2ccc(C(=O)N3CCN(c4ccc(F)cc4)CC3)o2)cc1 | -1.7 | -4.2 | 1.5 | -4.8 | -0.2 | 2.5 | ·
Nc1c(N(CCCO)C(=O)C2CCCCC2)c(=O)[nH]c(=O)n1Cc1ccccc1 | 1.1 | 12.5 | 0.0 | -2.3 | -2.8 | 2.7 | ·
O=c1[nH]ncc(N/N=C\c2ccncc2)c1Cl | 0.5 | 1.8 | 9.6* | -5.5 | -0.4 | 3.1 | 6.0*
CCc1nnc(NC(=O)c2ccncc2)s1 | 0.4 | 3.6 | 5.6* | -1.8 | -1.0 | -2.4 | 0.4
CCc1c(-c2ccc(F)cc2)ncn1CCc1ccccc1OC | · | · | 0.2 | · | · | · | ·
O=C(COC(=O)c1ccc(Cl)cc1)NCC1CCCCC1 | -2.4 | -9.7 | 0.9 | -1.8 | 0.8 | -1.4 | ·
CCN(CC)c1ccc(/C=N/NC(=O)c2ccc([N+](=O)[O-])cc2)cc1 | 0.7 | 3.6 | -0.1 | -2.8 | 2.3 | 2.0 | ·
c1ccc(-n2cc(CNCCc3cscn3)c(-c3ccc4c(c3)OCO4)n2)cc1 | 1.1 | 3.0 | 6.3* | -2.5 | -3.0 | 2.3 | 1.4
CCCCc1ccc(S(=O)(=O)NC(=O)C2(C)CCN2C(=O)c2cccc(F)c2)cc1 (stereo not drawn) | · | 13.2 | 1.1 | -2.1 | · | 5.3 | ·
COc1ccc(/C=C(\C#N)C(=O)N2COCC2(C)C)cc1 | -1.4 | 16.5 | 5.1* | -1.8 | -1.6 | 3.2 | 3.3
O=C(NCc1ccccc1)Nc1cccn(Cc2ccc(Cl)cc2)c1=O | -1.2 | 0.4 | 0.1 | -5.5 | -3.0 | 0.3 | ·
CN(CCO)S(=O)(=O)c1ccc2c(c1)C(=NNC(N)=O)c1cc(S(=O)(=O)N(C)CCO)ccc1-2 | 0.0 | 0.2 | 4.8* | -4.8 | -1.7 | -2.1 | 3.4
CN1CCCCC(NC(=O)c2ccccc2)C1=O (stereo not drawn) | · | · | 0.3 | · | · | · | ·
Cc1cc(C)nc(NS(=O)(=O)c2ccc(N/C=C3\CCCC3=O)cc2)n1 | -1.8 | -35.2 | 5.2* | -8.1 | 0.9 | 4.2 | 5.5*
SMILES | DAGLB inh | SKN-1 inh | MsrA inh | bovine MsrA act | beta cell repl | MT1-MMP act inh | MsrA inh confirm
Cc1cccc(C)c1OCCSc1nc2ccccc2n1CC(=O)O | -3.6 | 0.7 | 0.1 | -4.2 | -1.9 | 4.1 | ·
COc1ccccc1/C=N\Nc1cn[nH]c(=O)c1Cl | -2.1 | 2.2 | 5.8* | -3.8 | -3.2 | 0.9 | 4.7*
Cc1cc(O)cc(=O)n1-c1cc(Cl)cc(Cl)c1 | · | · | 0.1 | · | · | · | ·
CNC(=O)CSc1cn(CC(=O)N(C(C)C)C(C)C)c2ccccc12 | 1.9 | 3.5 | -0.5 | -2.7 | -2.6 | 0.1 | ·
COc1ccc(N2CC(NS(=O)(=O)c3ccc4ccccc4c3)CC2=O)cc1OC (stereo not drawn) | 1.3 | 3.1 | -0.1 | -2.4 | -1.0 | 1.2 | ·
Cc1ccc2nc(-c3cccc(Cl)c3)c(Cc3ccccc3C(F)(F)F)n2c1 | · | · | -1.0 | · | · | · | ·
Cc1cc(C)c(S(=O)(=O)NC(C)C)c(C)c1-n1cnnn1 | 0.4 | 3.7 | 2.0 | -2.4 | -3.4 | 0.3 | ·
COC(=O)c1nnn(-c2ccccc2)c1N | -2.1 | 1.8 | 0.0 | -0.5 | -1.4 | 2.8 | ·
O=C1C(C=NCCCN2CCCC2=O)=C(O)c2ccccc21 | 1.0 | -7.1 | 5.2* | -2.2 | -0.8 | 3.6 | 2.6
O=C(Nc1ccc2[nH]c(=S)sc2c1)c1ccccc1 | 1.3 | 4.8 | 5.1* | 0.1 | -3.4 | 3.6 | 2.3
Cc1cc(/C=C(\C#N)C(=O)O)c(C)n1CC1CCCO1 (stereo not drawn) | 2.7 | -6.2 | 5.2* | -1.3 | -2.0 | 0.3 | 6.2*
CSc1ccc(/C=C(/NC(=O)c2ccco2)C(=O)N2CCOCC2)cc1 | 2.2 | 7.9 | 5.0* | -0.3 | -0.2 | -0.7 | 1.5
O=c1c(-c2ccccc2)coc2c(CN3CCCC3)c(O)ccc12 | -1.1 | -6.3 | 5.5* | -5.1 | 1.7 | 2.8 | 2.4
COc1ccc(CCNC(=O)C2CCN(S(=O)(=O)c3ccc(-n4cnnn4)cc3)CC2)cc1OC | 3.0 | 0.0 | 56.4* | -2.0 | 0.3 | 7.0 | -1.0
COc1ccc(/C=C/C(=O)N2CCNC(=O)C2)c(OC)c1 | 2.6 | -3.7 | 4.8* | -8.8 | -1.9 | 0.3 | 3.0
COc1ccc(-c2cc3ccc(OCc4nn[nH]n4)cc3oc2=O)cc1OC | -0.1 | 7.4 | 6.5* | -5.2 | -1.4 | 9.2 | 4.0
CC[C@H](NC(=O)[C@@H](Cc1ccccc1)NC(=O)[C@H]1O[C@@H](n2ccc(=O)[nH]c2=O)[C@H](O)[C@@H]1O)c1ccccc1 | · | · | -0.2 | · | · | · | ·
CCc1cccc(C)c1Nc1nc2ccccc2n2cnnc12 | 0.1 | 9.1 | 5.4* | -2.6 | -0.9 | 4.2 | 3.6
CCn1c(Sc2nc(C)nc3scc(-c4cccs4)c23)n[nH]c1=O | -1.7 | -22.9 | 10.2* | -6.6 | 0.5 | -2.1 | 10.0*
Cc1cc(/C=C(/C#N)C(=O)O)c(C)n1CCC(C)C | 3.0 | 8.5 | 4.8* | -5.9 | -1.4 | 4.3 | 2.6
CC1(C(=O)NS(=O)(=O)c2ccccc2Cl)CCN1C(=O)CCc1ccccc1 (stereo not drawn) | · | -3.2 | 0.8 | -1.0 | · | 1.3 | ·
COc1ccc(C(C)NC(=O)CC23CC4CC(CC(C4)C2)C3)cc1 (stereo not drawn) | -6.2 | -5.9 | 0.4 | -4.5 | -2.3 | -0.6 | ·
